{"source": "ChEMBL document CHEMBL3351594", "about": "“Cytotoxic dimeric epipolythiodiketopiperazines from the ascomycetous fungus Preussia typharum” (J Nat Prod, 2014)", "key": {"[1]": {"test": "Cytotoxicity against human OVCAR5 cells by SRB method", "type": "functional", "method_in_brief": "(§1)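 NCI-60 in vitro drug screening panel. Values are the molar concentrations giving 50% growth inhibition (GI50) and total growth inhibition (TGI).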"}, "ACHN": {"test_system": "ACHN", "test": "Cytotoxicity against human ACHN cells by SRB method", "type": "functional", "method_in_brief": "as §1"}, "CAKI-1": {"test_system": "CAKI-1", "test": "Cytotoxicity against human Caki1 cells by SRB method", "type": "functional", "method_in_brief": "as §1"}, "[2]": {"test": "Toxicity in ip dosed athymic nude mouse xenografted with human UACC62 cells administered every 4 days", "type": "organism-based, UACC-62", "details": "in vivo", "method_in_brief": "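Female athymic nude mice received 2 × 10^6 UACC-62 cells sc into each flank and were randomized at a median tumor volume of 150 mm3 (n = 5/group). Compound was given ip in DMSO–Cremophor (1:1) diluted in 200 μL DPBS (final ≤2.5%). Dose-tolerance testing used 10, 2 and 1.5 mg/kg (every 4 days). Mice were weighed daily for weight loss.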"}, "CCRF-CEM": {"test_system": "CCRF-CEM", "test": "Cytotoxicity against human CCRF-CEM cells by SRB method", "type": "functional", "method_in_brief": "as §1"}, "MOLT-4": {"test_system": "MOLT-4", "test": "Cytotoxicity against human MOLT4 cells by SRB method", "type": "functional", "method_in_brief": "as §1"}, "SR": {"test_system": "SR", "test": "Cytotoxicity against human SR cells by SRB method", "type": "functional", "method_in_brief": "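NCI-60 in vitro screen panel of human tumor lines; GI50 (molar concentration giving 50% growth inhibition) and TGI (total growth inhibition) taken from dose–response data.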"}, "HT-29": {"test_system": "HT-29", "test": "Cytotoxicity against human HT-29 cells by SRB method", "type": "functional", "method_in_brief": "as §1"}, "[3]": {"details": "read-out: LC50 (the source's name)"}}}
{"smiles": "CC(C)[C@@]12SS[C@]3(C(=O)N1C)[C@@H](O)[C@]1(C45c6ccccc6N[C@H]4N4C(=O)[C@@]6(CO)SS[C@@]4(C(=O)N6C)[C@H]5O)c4ccccc4N[C@@H]1N3C2=O", "note": "(some centres not stated)", "values": [{"measurement": "GI50", "setting": "[1]; OVCAR-5", "result": 0.0525, "unit": "µM"}, {"measurement": "TGI", "setting": "[1]; OVCAR-5", "result": 0.138, "unit": "µM"}, {"measurement": "CC50", "setting": "[1]; OVCAR-5, read-out: LC50 (the source's name)", "result": 0.363, "unit": "µM"}, {"measurement": "GI50", "setting": "ACHN", "result": 0.0155, "unit": "µM"}, {"measurement": "TGI", "setting": "ACHN", "result": 0.0603, "unit": "µM"}, {"measurement": "CC50", "setting": "ACHN; [3]", "result": 0.234, "unit": "µM"}, {"measurement": "GI50", "setting": "CAKI-1", "result": 0.0087, "unit": "µM"}, {"measurement": "TGI", "setting": "CAKI-1", "result": 0.0224, "unit": "µM"}, {"measurement": "CC50", "setting": "CAKI-1; [3]", "result": 0.0851, "unit": "µM"}, {"measurement": "MTD at 96 h", "setting": "[2]", "result": 1.5, "unit": "mg/kg"}, {"measurement": "GI50", "setting": "CCRF-CEM", "result": 0.0093, "unit": "µM"}, {"measurement": "TGI", "setting": "CCRF-CEM", "result": 0.038, "unit": "µM"}, {"measurement": "CC50", "setting": "CCRF-CEM; [3]", "result": "> 50", "unit": "µM"}, {"measurement": "GI50", "setting": "MOLT-4", "result": 0.0132, "unit": "µM"}, {"measurement": "TGI", "setting": "MOLT-4", "result": 0.0676, "unit": "µM"}, {"measurement": "CC50", "setting": "MOLT-4; [3]", "result": "> 50", "unit": "µM"}, {"measurement": "GI50", "setting": "SR", "result": 0.0112, "unit": "µM"}, {"measurement": "TGI", "setting": "SR", "result": 0.0316, "unit": "µM"}, {"measurement": "CC50", "setting": "SR; [3]", "result": "> 50", "unit": "µM"}, {"measurement": "GI50", "setting": "HT-29", "result": 0.0056, "unit": "µM"}, {"measurement": "TGI", "setting": "HT-29", "result": 0.0135, "unit": "µM"}, {"measurement": "CC50", "setting": "HT-29; [3]", "result": 0.0324, "unit": "µM"}]}
